# According to ChEMBL document CHEMBL5724801, “EUbOPEN Chemogenomics Library - Multiplex” (2024):
# Values joined by “and” are separate entries in the source; they are usually repeats but may differ in a detail not shown here. Identical values can stand only once.
# Tested on: HEK-293T
# Assay: Multiplex assay against HEK293T
# Assay type: toxicity, cell-based
# Conditions: human
# How it was run: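 At seeding, live cells were stained with Hoechst33342, BioTracker Green Microtubule Cytoskeleton Dye, MitoTracker Red and Annexin V Alexa Fluor 680. After compound addition they were imaged on a CQ1 microscope at 37°C and 5% CO2, and CellPathfinder machine-learning gating sorted them into Hoechst high-intensity objects or normal cells, with normal cells further split into healthy, pyknosed or fragmented nuclei and pyknosed cells into mitotic or apoptotic. Tubulin, mitochondrial-mass and membrane-permeability phenotypes are given as per cents of cells with healthy nuclei.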
# [1] = 12 h, 1 µM, compound concentration 1 uM
# [2] = 12 h, 10 µM, compound concentration 10 uM
# [3] = 24 h, 1 µM, compound concentration 1 uM
# [4] = 24 h, 10 µM, compound concentration 10 uM
# [5] = 48 h, 1 µM, compound concentration 1 uM
# [6] = 48 h, 10 µM, compound concentration 10 uM
structure (smiles),measurement,setting,value
O=C(O)c1cc2ccccc2c(Cc2c(O)c(C(=O)O)cc3ccccc23)c1O [PAMOIC ACID],Population Apoptotic (%),[1],30% and 58%
same,Population Fragmented Nuclei (%),[1],9% and 7%
same,Population Healthy Nuclei (%),[1],77%
same,Population Hoechst High Intensity Objects (%),[1],7% and 6%
same,Population Membrane Permeable-Phenotype (%),[1],0%
same,Population Mitochondria Different-Phenotype (%),[1],38% and 60%
same,Population Mitotic Cells (%),[1],69% and 41%
same,Population Normal (%),[1],92% and 93%
same,Population Pyknosed Nuclei (%),[1],12% and 15%
same,Population Tubulin-Different-Phenotype (%),[1],23% and 21%
same,Total Cell Count,[1],432 and 303
same,Population Apoptotic (%),[2],34% and 52%
same,Population Fragmented Nuclei (%),[2],8% and 4%
same,Population Healthy Nuclei (%),[2],79% and 81%
same,Population Hoechst High Intensity Objects (%),[2],8%
same,Population Membrane Permeable-Phenotype (%),[2],0%
same,Population Mitochondria Different-Phenotype (%),[2],44% and 55%
same,Population Mitotic Cells (%),[2],65% and 47%
same,Population Normal (%),[2],91%
same,Population Pyknosed Nuclei (%),[2],12% and 13%
same,Population Tubulin-Different-Phenotype (%),[2],34% and 26%
same,Total Cell Count,[2],446 and 275
same,Population Apoptotic (%),[3],29% and 40%
same,Population Fragmented Nuclei (%),[3],8% and 5%
same,Population Healthy Nuclei (%),[3],78% and 86%
same,Population Hoechst High Intensity Objects (%),[3],6%
same,Population Membrane Permeable-Phenotype (%),[3],1% and 0%
same,Population Mitochondria Different-Phenotype (%),[3],22% and 39%
same,Population Mitotic Cells (%),[3],70% and 59%
same,Population Normal (%),[3],93%
same,Population Pyknosed Nuclei (%),[3],12% and 7%
same,Population Tubulin-Different-Phenotype (%),[3],16%
same,Total Cell Count,[3],559 and 378
same,Population Apoptotic (%),[4],29% and 41%
same,Population Fragmented Nuclei (%),[4],9% and 5%
same,Population Healthy Nuclei (%),[4],75% and 79%
same,Population Hoechst High Intensity Objects (%),[4],5% and 7%
same,Population Membrane Permeable-Phenotype (%),[4],0%
same,Population Mitochondria Different-Phenotype (%),[4],27% and 43%
same,Population Mitotic Cells (%),[4],70% and 58%
same,Population Normal (%),[4],94% and 92%
same,Population Pyknosed Nuclei (%),[4],14% and 15%
same,Population Tubulin-Different-Phenotype (%),[4],22% and 18%
same,Total Cell Count,[4],592 and 365
same,Population Apoptotic (%),[5],18% and 48%
same,Population Fragmented Nuclei (%),[5],11% and 8%
same,Population Healthy Nuclei (%),[5],81% and 84%
same,Population Hoechst High Intensity Objects (%),[5],2% and 7%
same,Population Membrane Permeable-Phenotype (%),[5],1% and 0%
same,Population Mitochondria Different-Phenotype (%),[5],13% and 27%
same,Population Mitotic Cells (%),[5],81% and 51%
same,Population Normal (%),[5],97% and 92%
same,Population Pyknosed Nuclei (%),[5],7% and 6%
same,Population Tubulin-Different-Phenotype (%),[5],10% and 11%
same,Total Cell Count,[5],998 and 494
same,Population Apoptotic (%),[6],24% and 36%
same,Population Fragmented Nuclei (%),[6],13% and 11%
same,Population Healthy Nuclei (%),[6],79% and 82%
same,Population Hoechst High Intensity Objects (%),[6],3% and 7%
same,Population Membrane Permeable-Phenotype (%),[6],0%
same,Population Mitochondria Different-Phenotype (%),[6],18% and 27%
same,Population Mitotic Cells (%),[6],75% and 64%
same,Population Normal (%),[6],96% and 92%
same,Population Pyknosed Nuclei (%),[6],7% and 5%
same,Population Tubulin-Different-Phenotype (%),[6],10% and 12%
same,Total Cell Count,[6],879 and 517
c1ccc2nc(N3CCNCC3)ccc2c1 [QUIPAZINE],Population Apoptotic (%),[1],6.35% and 5.69%
same,Population Fragmented Nuclei (%),[1],1.8% and 5.66%
same,Population Healthy Nuclei (%),[1],49.61% and 16.98%
same,Population Hoechst High Intensity Objects (%),[1],0%
same,Population Membrane Permeable-Phenotype (%),[1],0.52% and 0%
same,Population Mitochondria Different-Phenotype (%),[1],33.16% and 11.11%
same,Population Mitotic Cells (%),[1],93.65% and 94.31%
same,Population Normal (%),[1],100%
same,Population Pyknosed Nuclei (%),[1],48.59% and 77.36%
same,Total Cell Count,[1],389 and 159
same,Population Apoptotic (%),[2],10.22% and 12.62%
same,Population Fragmented Nuclei (%),[2],1.36% and 2.36%
same,Population Hoechst High Intensity Objects (%),[2],0.68% and 0%
same,Population Membrane Permeable-Phenotype (%),[2],0.65% and 4.76%
same,Population Mitochondria Different-Phenotype (%),[2],23.53% and 19.05%
same,Population Mitotic Cells (%),[2],89.78% and 87.38%
same,Population Normal (%),[2],99.32% and 100%
same,Population Pyknosed Nuclei (%),[2],46.6% and 81.1%
same,Total Cell Count,[2],296 and 127
same,Population Apoptotic (%),[3],10.39% and 10%
same,Population Fragmented Nuclei (%),[3],1.31% and 1.74%
same,Population Healthy Nuclei (%),[3],73.44% and 34.3%
same,Population Hoechst High Intensity Objects (%),[3],0%
same,Population Membrane Permeable-Phenotype (%),[3],2.9% and 0%
same,Population Mitochondria Different-Phenotype (%),[3],14.29% and 11.86%
same,Population Mitotic Cells (%),[3],89.61% and 90%
same,Population Normal (%),[3],100%
same,Population Pyknosed Nuclei (%),[3],25.25% and 63.95%
same,Population Tubulin-Different-Phenotype (%),[3],16.29% and 6.78%
same,Population Apoptotic (%),[4],18.49% and 17.05%
same,Population Fragmented Nuclei (%),[4],1.63% and 1.53%
same,Population Healthy Nuclei (%),[4],74.08% and 31.3%
same,Population Hoechst High Intensity Objects (%),[4],0.41% and 0%
same,Population Membrane Permeable-Phenotype (%),[4],1.1% and 0%
same,Population Mitochondria Different-Phenotype (%),[4],15.98% and 14.63%
same,Population Mitotic Cells (%),[4],81.51% and 82.95%
same,Population Normal (%),[4],99.59% and 100%
same,Population Pyknosed Nuclei (%),[4],24.29% and 67.18%
same,Population Tubulin-Different-Phenotype (%),[4],15.98% and 9.76%
same,Population Fragmented Nuclei (%),[5],2.36% and 0.5%
same,Population Healthy Nuclei (%),[5],83.55% and 65%
same,Population Hoechst High Intensity Objects (%),[5],0.15% and 0%
same,Population Membrane Permeable-Phenotype (%),[5],6.88% and 1.54%
same,Population Mitochondria Different-Phenotype (%),[5],14.83% and 16.15%
same,Population Mitotic Cells (%),[5],95.81% and 81.16%
same,Population Normal (%),[5],99.85% and 100%
same,Population Pyknosed Nuclei (%),[5],14.09% and 34.5%
same,Population Apoptotic (%),[6],13.64% and 6.25%
same,Population Fragmented Nuclei (%),[6],3.18% and 1.42%
same,Population Healthy Nuclei (%),[6],86.82% and 64.54%
same,Population Hoechst High Intensity Objects (%),[6],0%
same,Population Membrane Permeable-Phenotype (%),[6],5.34% and 3.3%
same,Population Mitochondria Different-Phenotype (%),[6],17.59% and 12.09%
same,Population Mitotic Cells (%),[6],86.36% and 93.75%
same,Population Normal (%),[6],100%
